≈ marks a conversion by molar mass, not a printed value.
What was measured:
[1] = Cytotoxicity against rat NBT-T2 cells by MTT method; format: cell-based
Summary of the method: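 Rat bladder epithelial NBT-T2 cells exposed to compound. Viability read by MTT, and IC50 values derived from it.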

Bacillus subtilis [2] = assay: Antibacterial activity against Bacillus subtilis at 1 ug/disk after 24 hrs by agar-plate diffusion assay; format: functional; conditions: read-out: IZ
Summary of the method: (§1)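 Paper disks loaded with compound (acetone solution), 0.1 to 10 µg/disk, placed on agar plates inoculated with B. subtilis. Incubated 37 °C for 24 h, then read for zones of inhibition. All materials sterilized at 121 °C for 20 min before and after testing.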

Bacillus subtilis [3] = assay: Antibacterial activity against Bacillus subtilis at 0.1ug/disk after 24 hrs by agar-plate diffusion assay; format: functional; conditions: read-out: IZ; summary of the method: as §1
Bacillus subtilis [4] = assay: Antibacterial activity against Bacillus subtilis at 10 ug/disk after 24 hrs by agar-plate diffusion assay; format: functional; conditions: read-out: IZ; summary of the method: as §1
Bacillus subtilis [5] = assay: Antibacterial activity against Bacillus subtilis at 5 ug/disk after 24 hrs by agar-plate diffusion assay; format: functional; conditions: read-out: IZ; summary of the method: as §1

Compound | IC50 [1] [µg/mL] | zone of inhibition at 1 µg/disc (Bacillus subtilis [2]) [mm] | zone of inhibition at 0.1 µg/disc (Bacillus subtilis [3]) [mm] | zone of inhibition at 10 µg/disc (Bacillus subtilis [4]) [mm] | zone of inhibition at 5 µg/disc (Bacillus subtilis [5]) [mm]
Oc1c(Br)cc(Br)cc1Oc1c(Br)cc(Br)c(Br)c1O | > 15 | 7 | 0 | 10 | 8
COc1c(Br)cc(Br)cc1Oc1c(Br)c(Br)c(Br)c(Br)c1OC | – | 0 | 0 | 0 | 0
Oc1cc(Br)c(Br)c(Br)c1Oc1cc(Br)cc(Br)c1O | > 15 | 10 | 7 | 16 | 13
Oc1c(Br)cc(Br)cc1Oc1c(O)c(Br)c(Br)c(Br)c1Br | > 15 | 7 | 6 | 12 | 12
COc1cc(Br)c(Br)c(Br)c1Oc1cc(Br)cc(Br)c1OC | – | 0 | 0 | 0 | 0
Oc1ccc(Br)cc1Oc1c(O)ccc(Br)c1Br | > 15 | 13 | 7 | 18 | 16
COc1c(Br)cc(Br)cc1Oc1c(Br)ccc(Br)c1OC | – | 0 | 0 | 0 | 0
Oc1c(Br)cccc1Oc1cc(Br)c(Br)c(Br)c1O | > 15 | 0 | 0 | 13 | 8
COc1c(Br)cc(Br)cc1Oc1c(Br)cc(Br)c(Br)c1O | – | 11 | 6 | 14 | 14
Oc1cc(Br)cc(Br)c1Oc1cc(Br)cc(Br)c1O | > 15 | 0 | 0 | 18 | 16
COc1c(Br)c(Br)c(Br)c(Br)c1Oc1cc(Br)cc(Br)c1O | – | 0 | 0 | 0 | 0
Oc1ccc(Br)cc1Oc1cc(Br)cc(Br)c1O | > 15 | 6 | 6 | 11 | 8
Oc1ccc(Br)cc1Oc1c(O)c(Br)cc(Br)c1Br | > 15 | 8 | 7 | 17 | 16
COc1cc(Br)c(Br)c(Br)c1Oc1cc(Br)cc(Br)c1O | – | 0 | 0 | 0 | 0
COc1c(Br)cc(Br)cc1Oc1ccc(Br)cc1Br | – | 0 | 0 | 0 | 0
COc1ccc(Br)cc1Oc1c(OC)ccc(Br)c1Br | – | 0 | 0 | 0 | 0
COc1c(Br)cc(Br)cc1Oc1c(O)cc(Br)c(Br)c1Br | 2.8 (≈ 4.58 µM) | 9 | 6 | 10 | 10
COc1c(Br)cc(Br)cc1Oc1c(Br)cc(Br)c(Br)c1OC | – | 0 | 0 | 0 | 0
Oc1cc(Br)ccc1Oc1cc(Br)cc(Br)c1O | 8.5 (≈ 19.4 µM) | 0 | 0 | 13 | 7
COc1cc(Br)cc(Br)c1Oc1cc(Br)cc(Br)c1OC | – | 0 | 0 | 0 | 0
COc1c(Br)cc(Br)c(Br)c1Oc1cc(Br)cc(Br)c1O | – | 7 | 6 | 13 | 10
Brc1cc(Br)c2c(c1)Oc1c(Br)c(Br)c(Br)c(Br)c1O2 | > 15 | 12 | 7 | 14 | 13
Oc1c(Br)cc(Br)cc1Oc1c(Br)ccc(Br)c1O | > 15 | 13 | 7 | 20 | 20
COc1c(Br)c(Br)cc(Br)c1Oc1cc(Br)cc(Br)c1O | – | 9 | 6 | 9 | 9
Oc1ccccc1Oc1c(O)cc(Br)cc1Br | > 15 | 8 | 6 | 14 | 10
COc1c(Br)cc(Br)cc1Oc1c(O)c(Br)c(Br)c(Br)c1Br | > 15 | 10 | 0 | 13 | 10
COc1ccc(Br)cc1Oc1c(Br)c(Br)cc(Br)c1OC | – | 0 | 0 | 0 | 0
